ChEMBL document CHEMBL4017523, “Computer-Aided Identification and Lead Optimization of Dual Murine Double Minute 2 and 4 Binders: Structure-Activity Relationship Studies and Pharmacological Activity” (J Med Chem, 2017)
Active and inactive are the calls of the source. The calls are words filed in the database; no cut-off is given here.

Columns and labels:
[1] = molecular target: T1, Protein Mdm4 (Homo sapiens) (UniProt O15151); assay: Inhibition of MDM4 in human SH-SY5Y cells assessed as accumulation of p53 at 1 uM after 24 hrs in presence of Nutlin-3 by Western blot analysis; format: cell-based
T1 sequence (whole entry): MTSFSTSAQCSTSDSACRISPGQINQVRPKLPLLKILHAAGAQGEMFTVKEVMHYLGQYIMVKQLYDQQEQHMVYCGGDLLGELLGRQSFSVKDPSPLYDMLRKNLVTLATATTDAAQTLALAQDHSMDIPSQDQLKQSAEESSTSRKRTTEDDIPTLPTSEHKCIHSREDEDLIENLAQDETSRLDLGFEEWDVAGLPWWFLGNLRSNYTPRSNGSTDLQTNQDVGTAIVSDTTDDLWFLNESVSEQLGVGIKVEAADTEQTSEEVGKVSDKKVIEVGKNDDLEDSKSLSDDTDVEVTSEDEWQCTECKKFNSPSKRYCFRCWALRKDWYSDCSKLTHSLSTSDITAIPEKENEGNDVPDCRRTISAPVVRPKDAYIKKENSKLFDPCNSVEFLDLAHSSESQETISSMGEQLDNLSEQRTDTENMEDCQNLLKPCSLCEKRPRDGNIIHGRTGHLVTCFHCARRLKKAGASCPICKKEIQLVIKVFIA
Summary of the method: (§1)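 Cells treated 24 h with DMSO control or agents at 1 μM, alone or combined with 1 μM MDM2 inhibitor. Cells lysed in RIPA buffer and run on 8.5% SDS-PAGE. Blots probed overnight at 4 °C with anti-p53 (1:200), using GAPDH as loading control. Bands quantified by densitometry as percent OD versus control (mean ± SEM, N = 2).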

[2] = system: SH-SY5Y; assay: Antiproliferative activity against human SH-SY5Y cells at 1 uM after 24 hrs in presence of Nutlin-3 by MTS assay relative to control; format: functional
Summary of the method: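 Cells were exposed to compound for 24 h, alone or with 1 μM MDM2 inhibitor. Drug medium was then replaced with fresh medium, and cells grew for a further 3 days before the MTS read-out. Values are % of control (100%), mean ± SEM, N=3. For SH-SY5Y, IC50 came from a sigmoid dose-response fit.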

[3] = molecular target: E3 ubiquitin-protein ligase Mdm2 (Homo sapiens, UniProt Q00987); assay: Inhibition of MDM2 in human U87MG cells assessed as reduction in MDM2 interaction with p53 after 10 mins by quantitative sandwich immune-enzymatic assay; format: cell-based
[4] = molecular target: T1, Protein Mdm4 (Homo sapiens); assay: Inhibition of MDM4 in human SH-SY5Y cells assessed as increase in MDM2 mRNA levels at 1 uM after 24 hrs by RT-qPCR analysis; format: cell-based
Summary of the method: (§2)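 Cells incubated 24 h with agents at 1 μM, alone or combined with MDM2 inhibitor. RNA extracted and MDM2, PUMA and p21 transcripts quantified by real-time RT-PCR. Results reported as fold change versus control (mean ± SEM, N = 3).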

[5] = system: U-87 MG; assay: Antiproliferative activity against human U87MG cells at 1 uM after 24 hrs by MTS assay; format: functional, cell-based; conditions: U-87MG ATCC
Summary of the method: (§3)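 Cells treated for 24 h, either alone or combined with reference MDM2 inhibitor (1 μM) and/or MDM4 inhibitor (1 μM). Drug medium then swapped for fresh medium and growth continued before MTS read-out. Data given as percent of untreated control set to 100% (mean ± SEM, N = 3).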

[6] = molecular target: T1, Protein Mdm4 (Homo sapiens); assay: Inhibition of MDM4 in human SH-SY5Y cells assessed as accumulation of p53 at 1 uM after 24 hrs by Western blot analysis; format: cell-based; summary of the method: as §1
[7] = molecular target: T2, Protein Mdm4 (Homo sapiens, UniProt O15151); assay: Inhibition of MDM4 in human SH-SY5Y cells assessed as reduction in MDM4 interaction with p53 after 10 mins by quantitative sandwich immune-enzymatic assay; format: cell-based
T2 sequence (O15151 whole entry): T1 sequence (whole entry)

[8] = molecular target: T1, Protein Mdm4 (Homo sapiens); assay: Inhibition of MDM4 in human SH-SY5Y cells assessed as increase in PUMA mRNA levels at 1 uM after 24 hrs by RT-qPCR analysis; format: cell-based; summary of the method: as §2
[9] = molecular target: T1, Protein Mdm4 (Homo sapiens); assay: Inhibition of MDM4 in human SH-SY5Y cells assessed as increase in p21 mRNA levels at 1 uM after 24 hrs by RT-qPCR analysis; format: cell-based; summary of the method: as §2
[10] = molecular target: T1, Protein Mdm4 (Homo sapiens); assay: Inhibition of MDM4 in human SH-SY5Y cells assessed as increase in PUMA mRNA levels at 1 uM after 24 hrs in presence of Nutlin-3 by RT-qPCR analysis; format: cell-based; summary of the method: as §2
[11] = molecular target: T1, Protein Mdm4 (Homo sapiens); assay: Inhibition of MDM4 in human SH-SY5Y cells assessed as increase in p21 mRNA levels at 1 uM after 24 hrs in presence of Nutlin-3 by RT-qPCR analysis; format: cell-based; summary of the method: as §2
[12] = system: SH-SY5Y; assay: Antiproliferative activity against human SH-SY5Y cells at 1 uM after 24 hrs in presence of […] by MTS assay relative to control; format: functional; summary of the method: as §3
[13] = system: SH-SY5Y; assay: cells; conditions: Homo sapiens, 24 h, read-out: Activity
[14] = system: SH-SY5Y; assay: Antiproliferative activity against human SH-SY5Y cells at 1 nM to 100 uM after 72 hrs by neutral red dye-based assay; format: functional, cell-based
Summary of the method: (§4)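 Cells exposed to DMSO control or test agent at 1 nM to 100 μM for 72 h. Drug medium replaced, then 0.33% neutral red solution added at 10% of medium volume for 2 h at 37 °C. After PBS rinse, dye extracted with 1% glacial acetic acid/50% ethanol in PBS with 10 min shaking. Absorbance read at 540 nm.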

[15] = system: SH-SY5Y; assay: Antiproliferative activity against human SH-SY5Y cells after 24 hrs by MTS assay
[16] = system: U-87 MG; assay: Antiproliferative activity against human U87MG derived cancer stem cells after 7 days by MTS assay; format: functional, cell-based; conditions: U-87MG ATCC
Summary of the method: (§5)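 Cancer stem cells isolated by culturing 2.5 × 10^6 tumor cells without serum in NSC medium for 7 days. Treated with test agent (100 nM–10 μM) for 7 days, drug-containing medium renewed every 3 days. Proliferation measured by MTS and expressed as percent of control (mean ± SEM, N = 3).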

[17] = system: SH-SY5Y; assay: Antiproliferative activity against human SH-SY5Y derived cancer stem cells after 7 days by MTS assay; format: functional, cell-based; summary of the method: as §5
[18] = system: U-87 MG; assay: Antiproliferative activity against human U87MG cells at 1 nM to 100 uM after 72 hrs by neutral red dye-based assay; format: functional, cell-based; conditions: U-87MG ATCC; summary of the method: as §4

Chain of E3 ubiquitin-protein ligase Mdm2 (Q00987 whole entry): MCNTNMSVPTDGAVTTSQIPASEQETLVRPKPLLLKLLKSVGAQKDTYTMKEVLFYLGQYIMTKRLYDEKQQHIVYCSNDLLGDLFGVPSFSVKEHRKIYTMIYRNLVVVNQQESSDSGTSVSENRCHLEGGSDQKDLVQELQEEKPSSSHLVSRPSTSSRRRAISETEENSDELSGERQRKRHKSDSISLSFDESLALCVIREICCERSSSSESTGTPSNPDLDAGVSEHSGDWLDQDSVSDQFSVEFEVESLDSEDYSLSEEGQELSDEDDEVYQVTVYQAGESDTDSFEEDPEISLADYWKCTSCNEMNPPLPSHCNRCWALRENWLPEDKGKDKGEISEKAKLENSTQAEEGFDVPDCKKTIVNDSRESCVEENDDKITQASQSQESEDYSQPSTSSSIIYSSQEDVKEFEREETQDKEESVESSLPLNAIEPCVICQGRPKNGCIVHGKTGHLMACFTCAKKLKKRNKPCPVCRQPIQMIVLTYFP

SMILES | inhibition [1] | Activity [2] | IC50 [3] | inhibition [4] | Activity [5] | inhibition [6] | IC50 [7] | inhibition [8] | inhibition [9] | inhibition [10] | inhibition [11] | Activity [12] | viability at 1 µM [13] | Activity [14] | IC50 [15] | Activity [16] | Activity [17] | Activity [18]
CCOc1cc(/C=C2\C(=O)N(c3ccccc3)N=C2C)cc(Cl)c1OCC(=O)OC | Active | 47.1% | > 1000 nM | Active | inactive | Active | 847 nM | inactive | inactive | Active | Active |  |  |  |  |  |  | 
COc1ccc(C2=N[C@H](c3ccc(Cl)cc3)[C@H](c3ccc(Cl)cc3)N2C(=O)N2CCNC(=O)C2)c(OC(C)C)c1 |  |  |  |  | Active |  |  |  |  |  |  | 47.1% |  |  |  |  |  | 
O=C(CC(c1ccccc1)c1ccccc1)N[C@@H](Cc1ccc(OCCCNc2ccccn2)cc1)C(=O)O |  |  |  |  |  |  |  |  |  |  |  |  | 62.4% | Active | 356 nM | Dose-dependent effect | Dose-dependent effect | Active
